Experimental data taken from ChEMBL document CHEMBL4196066, “Design and synthesis of furyl/thineyl pyrroloquinolones based on natural alkaloid perlolyrine, lead to the discovery of potent and selective PDE5 inhibitors” (Eur J Med Chem, 2018).

Key:
[1] = target: T1, cGMP-specific 3',5'-cyclic phosphodiesterase (Homo sapiens, UniProt O76074); test: Inhibition of N-terminal GST-tagged full length recombinant human PDE5A1 catalytic domain expressed in Baculovirus infected Sf9 insect cells using FAM-cGMP as substrate after 1 hr by fluorescence polarization assay
Homo sapiens [2] = species on record: Homo sapiens; test: Selectivity ratio of IC50 for N-terminal GST-tagged full length recombinant human PDE1A to IC50 for N-terminal GST-tagged full length recombinant human PDE5A1 catalytic domain
Homo sapiens [3] = species on record: Homo sapiens; test: Selectivity ratio of IC50 for N-terminal FLAG-tagged human PDE2A1 (2 to 941 residues) to IC50 for N-terminal GST-tagged full length recombinant human PDE5A1 catalytic domain
Homo sapiens [4] = species on record: Homo sapiens; test: Selectivity ratio of IC50 for N-terminal GST-tagged recombinant human PDE3B (592 end residues) to IC50 for N-terminal GST-tagged full length recombinant human PDE5A1 catalytic domain
Homo sapiens [5] = species on record: Homo sapiens; test: Selectivity ratio of IC50 for N-terminal GST-tagged full length recombinant human PDE4A1A to IC50 for N-terminal GST-tagged full length recombinant human PDE5A1 catalytic domain
Homo sapiens [6] = species on record: Homo sapiens; test: Selectivity ratio of IC50 for N-terminal GST-tagged full length recombinant human PDE6C to IC50 for N-terminal GST-tagged full length recombinant human PDE5A1 catalytic domain
[7] = target: Cone cGMP-specific 3',5'-cyclic phosphodiesterase subunit alpha' (Homo sapiens, UniProt P51160); test: Inhibition of N-terminal GST-tagged full length recombinant human PDE6C expressed in Baculovirus infected Sf9 insect cells using […] as substrate after 1 hr by fluorescence polarization assay
[8] = target: Dual specificity calcium/calmodulin-dependent 3',5'-cyclic nucleotide phosphodiesterase 1A (Homo sapiens) (UniProt P54750); test: Inhibition of N-terminal GST-tagged full length recombinant human PDE1A expressed in Baculovirus infected Sf9 insect cells at 25 uM using FAM-cAMP as substrate after 1 hr by fluorescence polarization assay relative to control
[9] = target: cGMP-dependent 3',5'-cyclic phosphodiesterase (Homo sapiens) (UniProt O00408); test: Inhibition of N-terminal FLAG-tagged human PDE2A1 (2 to 941 residues) expressed in Baculovirus infected Sf9 insect cells at 25 uM using FAM-cAMP as substrate after 1 hr by fluorescence polarization assay relative to control
[10] = target: cGMP-inhibited 3',5'-cyclic phosphodiesterase 3B (Homo sapiens) (UniProt Q13370); test: Inhibition of N-terminal GST-tagged recombinant human PDE3B (592 end residues) expressed in Baculovirus infected Sf9 insect cells at 25 uM using FAM-cAMP as substrate after 1 hr by fluorescence polarization assay relative to control
[11] = target: 3',5'-cyclic-AMP phosphodiesterase 4A (Homo sapiens) (UniProt P27815); test: Inhibition of N-terminal GST-tagged full length recombinant human PDE4A1A expressed in Baculovirus infected Sf9 insect cells at 6 uM using FAM-cAMP as substrate after 1 hr by fluorescence polarization assay relative to control
Thoracic aorta [12] = test: Vasorelaxant activity in norepinephrine-pretreated New Zealand rabbit thoracic aorta assessed as increase in aortic relaxation at 1 uM measured after 15 mins relative to control; format: functional, Oryctolagus cuniculus; set-up: scale not given: the % may be the effect or the level left
Procedure, shortened: (§1)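 Thoracic aortic rings from New Zealand white rabbits were held in Krebs buffer at 2 g resting tension (0%) and equilibrated 2 h. Rings were contracted to maximum with 1 µM norepinephrine (100%). Compounds were added cumulatively at 15 min intervals, with tension recorded 15 min after each dose. Relaxation % = (max − recorded)/(max − 2 g) × 100; n = 1–2 rings.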

[13] = target: Dual specificity calcium/calmodulin-dependent 3',5'-cyclic nucleotide phosphodiesterase 1A (Homo sapiens) (UniProt P54750); test: Inhibition of N-terminal GST-tagged full length recombinant human PDE1A expressed in Baculovirus infected Sf9 insect cells at 5.5 uM using FAM-cAMP as substrate after 1 hr by fluorescence polarization assay relative to control
[14] = target: cGMP-dependent 3',5'-cyclic phosphodiesterase (Homo sapiens) (UniProt O00408); test: Inhibition of N-terminal FLAG-tagged human PDE2A1 (2 to 941 residues) expressed in Baculovirus infected Sf9 insect cells at 5.5 uM using FAM-cAMP as substrate after 1 hr by fluorescence polarization assay relative to control
[15] = target: cGMP-inhibited 3',5'-cyclic phosphodiesterase 3B (Homo sapiens) (UniProt Q13370); test: Inhibition of N-terminal GST-tagged recombinant human PDE3B (592 end residues) expressed in Baculovirus infected Sf9 insect cells at 5.5 uM using FAM-cAMP as substrate after 1 hr by fluorescence polarization assay relative to control
[16] = target: 3',5'-cyclic-AMP phosphodiesterase 4A (Homo sapiens) (UniProt P27815); test: Inhibition of N-terminal GST-tagged full length recombinant human PDE4A1A expressed in Baculovirus infected Sf9 insect cells at 1 uM using FAM-cAMP as substrate after 1 hr by fluorescence polarization assay relative to control
[17] = target: T1, cGMP-specific 3',5'-cyclic phosphodiesterase; test: Inhibition of PDE5 (unknown origin)
Thoracic aorta [18] = test: Vasorelaxant activity in norepinephrine-pretreated New Zealand rabbit thoracic aorta assessed as increase in aortic relaxation at 10 uM measured after 15 mins relative to control; format: functional, Oryctolagus cuniculus; set-up: scale not given: the % may be the effect or the level left; procedure, shortened: as §1
[19] = target: Dual specificity calcium/calmodulin-dependent 3',5'-cyclic nucleotide phosphodiesterase 1A (Homo sapiens) (UniProt P54750); test: Inhibition of N-terminal GST-tagged full length recombinant human PDE1A expressed in Baculovirus infected Sf9 insect cells at 250 uM using FAM-cAMP as substrate after 1 hr by fluorescence polarization assay relative to control
[20] = target: cGMP-dependent 3',5'-cyclic phosphodiesterase (Homo sapiens) (UniProt O00408); test: Inhibition of N-terminal FLAG-tagged human PDE2A1 (2 to 941 residues) expressed in Baculovirus infected Sf9 insect cells at 40 uM using FAM-cAMP as substrate after 1 hr by fluorescence polarization assay relative to control
[21] = target: cGMP-inhibited 3',5'-cyclic phosphodiesterase 3B (Homo sapiens) (UniProt Q13370); test: Inhibition of N-terminal GST-tagged recombinant human PDE3B (592 end residues) expressed in Baculovirus infected Sf9 insect cells at 250 uM using FAM-cAMP as substrate after 1 hr by fluorescence polarization assay relative to control
[22] = target: 3',5'-cyclic-AMP phosphodiesterase 4A (Homo sapiens) (UniProt P27815); test: Inhibition of N-terminal GST-tagged full length recombinant human PDE4A1A expressed in Baculovirus infected Sf9 insect cells at 50 uM using FAM-cAMP as substrate after 1 hr by fluorescence polarization assay relative to control
[23] = target: Dual specificity calcium/calmodulin-dependent 3',5'-cyclic nucleotide phosphodiesterase 1A (Homo sapiens) (UniProt P54750); test: Inhibition of N-terminal GST-tagged full length recombinant human PDE1A expressed in Baculovirus infected Sf9 insect cells at 30 uM using FAM-cAMP as substrate after 1 hr by fluorescence polarization assay relative to control
[24] = target: cGMP-dependent 3',5'-cyclic phosphodiesterase (Homo sapiens) (UniProt O00408); test: Inhibition of N-terminal FLAG-tagged human PDE2A1 (2 to 941 residues) expressed in Baculovirus infected Sf9 insect cells at 30 uM using FAM-cAMP as substrate after 1 hr by fluorescence polarization assay relative to control
[25] = target: cGMP-inhibited 3',5'-cyclic phosphodiesterase 3B (Homo sapiens) (UniProt Q13370); test: Inhibition of N-terminal GST-tagged recombinant human PDE3B (592 end residues) expressed in Baculovirus infected Sf9 insect cells at 30 uM using FAM-cAMP as substrate after 1 hr by fluorescence polarization assay relative to control
[26] = target: 3',5'-cyclic-AMP phosphodiesterase 4A (Homo sapiens) (UniProt P27815); test: Inhibition of N-terminal GST-tagged full length recombinant human PDE4A1A expressed in Baculovirus infected Sf9 insect cells at 8 uM using FAM-cAMP as substrate after 1 hr by fluorescence polarization assay relative to control

Chain of cGMP-dependent 3',5'-cyclic phosphodiesterase (Homo sapiens) (O00408 whole entry, the tested form may be a part): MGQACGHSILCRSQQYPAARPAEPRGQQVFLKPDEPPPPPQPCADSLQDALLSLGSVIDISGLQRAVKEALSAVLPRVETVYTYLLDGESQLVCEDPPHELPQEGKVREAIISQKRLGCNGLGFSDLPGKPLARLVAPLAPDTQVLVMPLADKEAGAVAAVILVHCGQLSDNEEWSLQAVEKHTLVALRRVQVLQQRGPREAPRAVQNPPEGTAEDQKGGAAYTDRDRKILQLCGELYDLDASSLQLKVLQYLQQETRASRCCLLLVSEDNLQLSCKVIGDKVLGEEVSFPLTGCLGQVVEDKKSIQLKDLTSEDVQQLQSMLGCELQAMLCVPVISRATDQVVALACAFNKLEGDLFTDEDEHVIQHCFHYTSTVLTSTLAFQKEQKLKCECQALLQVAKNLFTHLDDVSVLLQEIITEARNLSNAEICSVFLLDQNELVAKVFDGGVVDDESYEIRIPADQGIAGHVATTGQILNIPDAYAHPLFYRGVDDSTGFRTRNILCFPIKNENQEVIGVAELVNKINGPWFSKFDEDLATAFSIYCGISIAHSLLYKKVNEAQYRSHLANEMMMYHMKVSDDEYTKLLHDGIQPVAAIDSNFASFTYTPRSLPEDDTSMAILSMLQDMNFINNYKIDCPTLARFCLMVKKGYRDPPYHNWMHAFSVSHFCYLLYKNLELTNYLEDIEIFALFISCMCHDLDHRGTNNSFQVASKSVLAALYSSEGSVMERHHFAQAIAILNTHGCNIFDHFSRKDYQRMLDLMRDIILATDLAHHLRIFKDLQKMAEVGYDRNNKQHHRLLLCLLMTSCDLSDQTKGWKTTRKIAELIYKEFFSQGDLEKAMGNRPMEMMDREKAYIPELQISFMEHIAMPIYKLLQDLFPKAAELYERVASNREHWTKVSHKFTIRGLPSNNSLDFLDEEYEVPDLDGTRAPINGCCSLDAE
Chain of Dual specificity calcium/calmodulin-dependent 3',5'-cyclic nucleotide phosphodiesterase 1A (Homo sapiens) (P54750 whole entry, the tested form may be a part): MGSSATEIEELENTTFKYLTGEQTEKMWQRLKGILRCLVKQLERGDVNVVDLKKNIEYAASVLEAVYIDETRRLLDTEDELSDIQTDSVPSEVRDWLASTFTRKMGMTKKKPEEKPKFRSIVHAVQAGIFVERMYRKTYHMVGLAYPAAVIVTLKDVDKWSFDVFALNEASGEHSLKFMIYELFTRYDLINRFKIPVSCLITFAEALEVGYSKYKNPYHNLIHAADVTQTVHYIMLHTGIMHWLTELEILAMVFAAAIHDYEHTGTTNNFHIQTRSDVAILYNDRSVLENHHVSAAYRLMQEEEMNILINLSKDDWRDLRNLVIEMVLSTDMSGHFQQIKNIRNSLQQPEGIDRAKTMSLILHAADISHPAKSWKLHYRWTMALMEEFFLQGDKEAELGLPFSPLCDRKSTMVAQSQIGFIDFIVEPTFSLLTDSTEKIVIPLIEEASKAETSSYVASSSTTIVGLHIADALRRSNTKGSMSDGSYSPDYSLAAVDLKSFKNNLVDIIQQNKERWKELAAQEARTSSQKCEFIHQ
Chain of Cone cGMP-specific 3',5'-cyclic phosphodiesterase subunit alpha' (P51160 whole entry): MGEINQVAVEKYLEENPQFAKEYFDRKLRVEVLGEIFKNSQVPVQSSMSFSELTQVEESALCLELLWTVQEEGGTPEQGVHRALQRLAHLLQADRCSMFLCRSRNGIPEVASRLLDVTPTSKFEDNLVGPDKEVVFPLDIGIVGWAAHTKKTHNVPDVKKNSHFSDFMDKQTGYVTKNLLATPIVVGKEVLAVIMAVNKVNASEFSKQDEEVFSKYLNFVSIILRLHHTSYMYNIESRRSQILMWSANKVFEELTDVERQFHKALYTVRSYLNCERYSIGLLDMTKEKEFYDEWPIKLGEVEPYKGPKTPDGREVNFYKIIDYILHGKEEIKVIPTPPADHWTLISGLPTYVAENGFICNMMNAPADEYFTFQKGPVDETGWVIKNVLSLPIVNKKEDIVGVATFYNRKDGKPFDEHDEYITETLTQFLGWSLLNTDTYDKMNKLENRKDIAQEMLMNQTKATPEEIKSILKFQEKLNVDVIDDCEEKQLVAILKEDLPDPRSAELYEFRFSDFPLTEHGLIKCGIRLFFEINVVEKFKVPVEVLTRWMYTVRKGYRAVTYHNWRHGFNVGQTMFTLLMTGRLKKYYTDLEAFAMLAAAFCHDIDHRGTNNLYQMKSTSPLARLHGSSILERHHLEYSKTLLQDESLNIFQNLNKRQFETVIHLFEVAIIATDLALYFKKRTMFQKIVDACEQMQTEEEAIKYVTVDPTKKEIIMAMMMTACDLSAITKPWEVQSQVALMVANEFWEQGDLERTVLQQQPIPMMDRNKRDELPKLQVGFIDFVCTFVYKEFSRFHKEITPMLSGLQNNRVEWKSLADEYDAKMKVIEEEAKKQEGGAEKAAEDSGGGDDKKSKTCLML
Chain of 3',5'-cyclic-AMP phosphodiesterase 4A (Homo sapiens) (P27815 whole entry): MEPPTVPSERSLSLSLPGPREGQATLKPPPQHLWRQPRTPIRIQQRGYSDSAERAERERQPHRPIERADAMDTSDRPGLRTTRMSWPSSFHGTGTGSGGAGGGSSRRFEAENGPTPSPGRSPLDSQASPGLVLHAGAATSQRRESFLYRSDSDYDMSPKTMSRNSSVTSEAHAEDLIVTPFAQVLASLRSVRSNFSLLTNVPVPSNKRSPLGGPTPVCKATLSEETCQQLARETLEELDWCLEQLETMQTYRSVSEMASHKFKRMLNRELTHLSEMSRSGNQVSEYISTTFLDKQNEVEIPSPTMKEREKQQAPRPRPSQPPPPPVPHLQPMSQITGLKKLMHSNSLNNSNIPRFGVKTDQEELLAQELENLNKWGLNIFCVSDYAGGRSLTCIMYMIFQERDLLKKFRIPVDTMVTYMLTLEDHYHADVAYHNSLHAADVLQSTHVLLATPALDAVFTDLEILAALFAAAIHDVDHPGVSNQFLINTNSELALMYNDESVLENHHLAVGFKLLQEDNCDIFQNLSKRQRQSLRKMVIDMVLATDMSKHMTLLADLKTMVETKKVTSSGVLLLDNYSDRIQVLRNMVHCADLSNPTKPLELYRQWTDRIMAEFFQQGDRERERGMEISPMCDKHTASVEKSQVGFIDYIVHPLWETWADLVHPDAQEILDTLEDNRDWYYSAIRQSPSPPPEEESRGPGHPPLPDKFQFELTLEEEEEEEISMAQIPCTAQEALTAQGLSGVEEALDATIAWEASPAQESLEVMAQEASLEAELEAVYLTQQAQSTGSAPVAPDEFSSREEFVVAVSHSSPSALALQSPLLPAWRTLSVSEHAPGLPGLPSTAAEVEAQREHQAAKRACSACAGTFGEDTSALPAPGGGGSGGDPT
Chain of cGMP-inhibited 3',5'-cyclic phosphodiesterase 3B (Homo sapiens) (Q13370 whole entry, looked up): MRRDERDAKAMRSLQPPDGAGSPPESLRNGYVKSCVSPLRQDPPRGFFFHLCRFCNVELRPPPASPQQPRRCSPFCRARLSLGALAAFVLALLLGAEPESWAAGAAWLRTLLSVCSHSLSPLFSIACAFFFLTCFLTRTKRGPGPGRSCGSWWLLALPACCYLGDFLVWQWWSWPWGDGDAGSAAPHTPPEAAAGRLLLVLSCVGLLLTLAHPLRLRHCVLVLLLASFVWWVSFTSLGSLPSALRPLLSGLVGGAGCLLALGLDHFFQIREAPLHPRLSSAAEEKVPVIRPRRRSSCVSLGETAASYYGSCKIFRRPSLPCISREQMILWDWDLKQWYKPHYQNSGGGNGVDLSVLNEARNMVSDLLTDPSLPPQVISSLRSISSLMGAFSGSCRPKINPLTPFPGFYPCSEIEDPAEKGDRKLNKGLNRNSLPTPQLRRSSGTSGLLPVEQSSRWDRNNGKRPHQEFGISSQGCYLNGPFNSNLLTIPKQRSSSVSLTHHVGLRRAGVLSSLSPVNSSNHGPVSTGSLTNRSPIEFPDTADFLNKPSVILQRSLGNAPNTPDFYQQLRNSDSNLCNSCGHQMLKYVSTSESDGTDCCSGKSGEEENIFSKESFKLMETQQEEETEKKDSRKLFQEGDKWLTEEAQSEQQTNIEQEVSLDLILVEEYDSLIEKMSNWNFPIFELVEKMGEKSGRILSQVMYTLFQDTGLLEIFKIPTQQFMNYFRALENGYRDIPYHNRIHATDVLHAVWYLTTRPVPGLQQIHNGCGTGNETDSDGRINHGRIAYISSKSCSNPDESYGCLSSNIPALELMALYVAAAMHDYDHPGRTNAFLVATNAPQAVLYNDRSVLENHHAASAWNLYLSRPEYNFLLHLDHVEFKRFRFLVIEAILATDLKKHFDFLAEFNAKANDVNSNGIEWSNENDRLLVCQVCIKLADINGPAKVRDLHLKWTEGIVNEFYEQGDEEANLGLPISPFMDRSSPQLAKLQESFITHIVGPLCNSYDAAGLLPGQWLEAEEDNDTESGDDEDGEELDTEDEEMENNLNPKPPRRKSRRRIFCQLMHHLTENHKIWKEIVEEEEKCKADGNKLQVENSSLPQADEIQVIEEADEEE

Row | SMILES | IC50 [1] [nM] | Ratio IC50 (Homo sapiens [2]) | Ratio IC50 (Homo sapiens [3]) | Ratio IC50 (Homo sapiens [4]) | Ratio IC50 (Homo sapiens [5]) | Ratio IC50 (Homo sapiens [6]) | IC50 [7] [nM] | also measured
1 | CCc1ccc(C2c3[nH]c4ccccc4c(=O)c3CN2c2ncccn2)s1 (stereo not given) | 2.5 | > 10000 | > 10000 | > 10000 | > 2500 | 1.5 | 3.7 | inhibition [8]: 3.5%; inhibition [9]: 37%; inhibition [10]: 2.5%; inhibition [11]: 8%
2 | OCc1ccoc1-c1nccc2c1[nH]c1ccccc12 | – | – | – | – | – | – | – | IC50 [17]: 4900 nM
3 | CCc1ccc(C2c3[nH]c4ccccc4c(=O)c3CN2c2ccc(-c3ccccn3)cn2)s1 (stereo not given) | 1.2 | – | – | – | – | – | – | –
4 | CCc1ccc(C2c3[nH]c4ccccc4c(=O)c3CN2c2ncc(-c3ccc(OC)c(OC)c3)cn2)s1 (stereo not given) | 1.25 | – | – | – | – | – | – | –
5 | CCc1ccc(C2c3[nH]c4ccccc4c(=O)c3CN2c2ncc(Br)cn2)s1 (stereo not given) | 3.28 | – | – | – | – | – | – | –

More lines, main results first:

Row | IC50 [1] [nM] | Ratio IC50 (Homo sapiens [2]) | Ratio IC50 (Homo sapiens [3]) | Ratio IC50 (Homo sapiens [4]) | Ratio IC50 (Homo sapiens [5]) | Ratio IC50 (Homo sapiens [6]) | IC50 [7] [nM] | SMILES | also measured
6 | 0.54 | > 10000 | > 10000 | > 10000 | > 2500 | 4.3 | 2.3 | CCc1ccc(C2c3[nH]c4ccccc4c(=O)c3CN2c2ncc(-c3ccccn3)cn2)o1 (racemic) | Activity (Thoracic aorta [12]): >90%; inhibition [13]: 2.5%; inhibition [14]: 10%; inhibition [15]: 8%; inhibition [16]: 5%
7 | 26.9 | > 10000 | > 1500 | > 10000 | > 2500 | 1.3 | 34.1 | CCc1ccc([C@H]2c3[nH]c4ccccc4c(=O)c3CN2c2ncc(-c3ccccn3)cn2)s1 | Activity (Thoracic aorta [18]): 30%; inhibition [19]: 8%; inhibition [20]: 32%; inhibition [21]: 2%; inhibition [22]: 1%
8 | 3.14 | > 10000 | > 10000 | > 10000 | > 2500 | 2 | 6.2 | CCc1ccc(C2c3[nH]c4ccccc4c(=O)c3CN2c2ncccn2)o1 (stereo not given) | inhibition [23]: 3.5%; inhibition [24]: 33%; inhibition [25]: 3.5%; inhibition [26]: 11%
